The source of these data is ChEMBL document CHEMBL4732112, “Synthesis and in vitro evaluation of novel spiroketopyrazoles as acetyl-CoA carboxylase inhibitors and potential antitumor agents” (Eur J Med Chem, 2021).

In experiment [1] the target is T1, Acetyl-CoA carboxylase 1 (Homo sapiens, UniProt Q13085). The experiment in a line: Inhibition of recombinant human C-terminal His-tagged ACC1 (1 to 2383 residues) expressed in baculovirus infected Sf9 insect cells preincubated for 15 mins followed by substrate addition and measured after 60 mins by ADP-glo luminescence assay. The method, boiled down:
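Recombinant ACC1 in assay buffer preincubated with inhibitor in DMSO for 15 min at room temperature. Reaction started with substrate mixture and run 60 min at room temperature. Stopped with ADP-Glo reagent for 40 min, then detection reagent for 40 min to convert ADP to ATP, read by luminescence. Mean of two independent experiments.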
A general note: In ADP-Glo the light output rises with the ADP produced.

For experiment [2], the system named is A549. The experiment in a line: Antiproliferative activity against human A549 cells assessed as cell growth inhibition at 10 uM after 72 hrs by MTT assay relative to control. The experiment is classed as functional. The following applies: read-out: GI. In outline:
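Cells were DMEM/10% FBS cultures at 37 °C, 5% CO2, seeded at 3×10^3 per well and exposed for 72 h after 24 h attachment. Read-out was MTT with formazan in DMSO and absorbance at 550 nm, expressed as inhibition rate versus control.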

The test system of experiment [3] is HepG2. The experiment in a line: Antiproliferative activity against human HepG2 cells assessed as cell growth inhibition after 72 hrs by MTT assay. The experiment is classed as functional, cell-based. As to conditions: HepG2, 72 h. The method, boiled down:
(§1)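 HepG2, A549 or MDA-MB-231 cells grown in DMEM with 10% FBS and penicillin/streptomycin at 37 °C, 5% CO2. Seeded at 3×10^3 per well, left 24 h, then exposed to a range of concentrations for 72 h. MTT added for 4 h, formazan dissolved in DMSO, absorbance read at 550 nm. Mean ± SD, n=3.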
Background: Tetrazolium dyes change colour on reduction, which living cells bring about.

In experiment [4] the test system is MDA-MB-231. In words: Antiproliferative activity against human MDA-MB-231 cells assessed as cell growth inhibition after 72 hrs by MTT assay. As to conditions: MDA-MB-231, 72 h. The experiment is classed as functional, cell-based. The method, boiled down:
as §1

Experiment [5] deals with T1, Acetyl-CoA carboxylase 1. In words: Inhibition of ACC1 in human HepG2 cells assessed as reduction in intracellular triglyceride level at 10 uM measured after 48 hrs by GPO-PAP method relative to control. The experiment is classed as cell-based. The method, boiled down:
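HepG2 cells plated and exposed to the compound at several concentrations for 48 h. Cells washed with PBS, lysed in 1% Triton X-100 and spun 12000 rpm, 4 °C, 15 min. Malonyl-CoA measured by ELISA kit and triglyceride by GPO-POP kit, each normalised to BCA protein. Reported relative to control, mean ± SD, n=3.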

In experiment [6] the test system is HepG2. In words: Antiproliferative activity against human HepG2 cells assessed as cell viability at 0.5 uM measured after 5 days in presence of 10 uM palmitate by MTT assay relative to control. The experiment is classed as functional. As to conditions: HepG2, 120 h, time 5 day, read-out: Activity. In outline:
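HepG2 treated with 0.5 μM plus 0, 10 or 25 μM palmitate for 1, 3 and 5 days. Palmitate was complexed with 5% fatty-acid-free BSA from a 5 mM solution, then diluted in serum-free DMEM to final concentration. Viability (% control) by MTT. Mean ± SD, n=3.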

Experiment [7] has as its system HepG2. The experiment in a line: Cell cycle arrest in human HepG2 cells assessed as accumulation at G0/G1 phase measured after 48 hrs by propidium iodide staining based flow cytometry. The experiment is classed as functional. The following applies: dose 1-10 µM. A general note: In flow cytometry, cells or beads pass a laser one at a time.
Experiment [8] has as its system HepG2. In words: Cell cycle arrest in human HepG2 cells assessed as accumulation at S phase at 1 uM measured after 48 hrs by propidium iodide staining based flow cytometry (reference value: 30.18%). The experiment is classed as functional.
In experiment [9] the test system is HepG2. The experiment in a line: Cell cycle arrest in human HepG2 cells assessed as accumulation at G2/M phase at 1 uM measured after 48 hrs by propidium iodide staining based flow cytometry (reference value: 13.58%). The experiment is classed as functional.
Experiment [10] relates to HepG2. In words: Cell cycle arrest in human HepG2 cells assessed as accumulation at S phase at 5 uM measured after 48 hrs by propidium iodide staining based flow cytometry (reference value: 30.18%). The experiment is classed as functional.
The test system of experiment [11] is HepG2. The experiment in a line: Cell cycle arrest in human HepG2 cells assessed as accumulation at G2/M phase at 5 uM measured after 48 hrs by propidium iodide staining based flow cytometry (reference value: 13.58%). The experiment is classed as functional.
The test system of experiment [12] is HepG2. In words: Cell cycle arrest in human HepG2 cells assessed as accumulation at G0/G1 phase at 10 uM measured after 48 hrs by propidium iodide staining based flow cytometry (reference value: 56.24%). The experiment is classed as functional.
Experiment [13] relates to HepG2. In words: Cell cycle arrest in human HepG2 cells assessed as reduction in CDK4 expression measured after 48 hrs by Western blot analysis. The experiment is classed as functional, cell-based. The following applies: dose 1-10 µM. In outline:
(§2)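 HepG2 cells treated for 48 h and lysed. Lysates cleared at 12000 rpm for 15 min and protein measured by BCA. Run on SDS-PAGE, transferred to PVDF, blocked in 5% BSA, primary antibody at 4 °C overnight, then DyLight 800 secondary. Infrared imaging and densitometry against β-actin. Mean ± SD, n=3.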

Experiment [14] relates to HepG2. In words: Cell cycle arrest in human HepG2 cells assessed as reduction in cyclin D1 expression at 10 uM measured after 48 hrs by Western blot analysis relative to control. The experiment is classed as functional. Also on record: scale not given: the % may be the effect or the level left. The method, boiled down: as §2
Experiment [15] has as its system HepG2. In words: Cell cycle arrest in human HepG2 cells assessed as reduction in CDK4 expression at 10 uM measured after 48 hrs by Western blot analysis relative to control. The experiment is classed as functional. The arrangement: scale not given: the % may be the effect or the level left. The method, boiled down:
as §2

For experiment [16], the system named is HepG2. The experiment in a line: Induction of apoptosis in human HepG2 cells assessed as chromatin shrinkage at 1 to 10 uM measured after 48 hrs by Hoechst 33258 staining based fluorescence microscopic analysis. The experiment is classed as functional, cell-based. As to conditions: dose 1-10 µM. In outline:
(§3)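 HepG2 cells exposed to varying concentrations for 48 h in 6-well plates. Stained with Hoechst 33258 in the dark for 20 min, then nuclear morphology inspected by fluorescence microscopy.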

The subject of experiment [17] is HepG2. In words: Induction of apoptosis in human HepG2 cells assessed as nuclear fragmentation at 1 to 10 uM measured after 48 hrs by Hoechst 33258 staining based fluorescence microscopic analysis. The experiment is classed as functional, cell-based. The following applies: dose 1-10 µM. In outline:
as §3

Experiment [18] has as its system HepG2. In words: Induction of apoptosis in human HepG2 cells assessed as increase in late apoptotic cells measured after 48 hrs by Annexin V-FITC/propidium iodide staining based flow cytometry. The experiment is classed as functional, cell-based. As to conditions: dose 1-10 µM. The method, boiled down:
(§4)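 HepG2 cells incubated with the stated concentrations for 48 h, harvested, and stained with Annexin V-FITC and propidium iodide protected from light. Viable, early apoptotic, late apoptotic and necrotic fractions quantified by flow cytometry. Mean ± SD, n=3.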

The subject of experiment [19] is HepG2. The experiment in a line: Induction of apoptosis in human HepG2 cells assessed as viable cells at 1 uM measured after 48 hrs by Annexin V-FITC/propidium iodide staining based flow cytometry (reference value: 95.6%). The experiment is classed as functional. As to conditions: read-out: Activity. In outline:
as §4

For experiment [20], the system named is HepG2. The experiment in a line: Induction of apoptosis in human HepG2 cells assessed as late apoptotic cells at 1 uM measured after 48 hrs by Annexin V-FITC/propidium iodide staining based flow cytometry (reference value: 0.19%). The experiment is classed as functional. In outline:
as §4

In experiment [21] the test system is HepG2. The experiment in a line: Induction of apoptosis in human HepG2 cells assessed as viable cells at 5 uM measured after 48 hrs by Annexin V-FITC/propidium iodide staining based flow cytometry (reference value: 95.6%). The experiment is classed as functional. As to conditions: read-out: Activity.
Experiment [22] has as its system HepG2. The experiment in a line: Induction of apoptosis in human HepG2 cells assessed as late apoptotic cells at 5 uM measured after 48 hrs by Annexin V-FITC/propidium iodide staining based flow cytometry (reference value: 0.19%). The experiment is classed as functional. In outline:
as §4

Experiment [23] deals with HepG2. The experiment in a line: Induction of apoptosis in human HepG2 cells assessed as necrotic cells at 10 uM measured after 48 hrs by Annexin V-FITC/propidium iodide staining based flow cytometry (reference value: 0.22%). The experiment is classed as functional. In outline: as §4
The subject of experiment [24] is HepG2. In words: Antiproliferative activity against human HepG2 cells assessed as reduction in cell viability measured after 72 hrs in presence of doxorubicin by MTT assay. The experiment is classed as functional, cell-based. The following applies: dose 0.0875-1.4 µM.

Active and inactive are the calls of the source. No cut-off for these calls is given here.

The term IC50 denotes the concentration that inhibits the measured activity by half. In general, inhibition refers to the relative decrease from the control value, in per cent.

Turning to `CC(C)(C)n1cc2c(n1)C(=O)CC1(CCN(C(=O)c3cc(-c4ccncc4)nc4ccccc34)CC1)O2`, the IC50 in experiment [1] stood at 11.3 nM; in [3] it was 380 nM; in experiment [4], 1650 nM. The inhibition of growth at 10 µM in experiment [2] turned out to be 79.3%. Also, in experiment [5], the inhibition was found to be 36.7%. Besides, the viability at 0.5 µM in [6] came out at 68.9%. Besides, the Activity result in experiment [7] is “Dose-dependent effect”; in experiment [8], 21.46%; in [9], 10.86%; in [10] it was 14.71%; in [11] it was 6.46%; in [12] it was 88.61%. Further, the Activity entry in experiment [13] is “Dose-dependent effect”; in experiment [14], 43.92%; in experiment [15], 60.76%; in [18], “Dose-dependent effect”; in experiment [20], 12.7%; in [22] it was 32.6%. In addition, the Activity in [23] is 0.64%; in experiment [24] it was “Dose-dependent effect”. The result in experiment [16] and in experiment [17] was Active. For the same molecule, the viability at 1 µM in [19] is 72.1%. Besides, the viability at 5 µM in [21] is 44.8%.
